The results in this text go back to ChEMBL document CHEMBL4513216, “Probing the Open Global Health Chemical Diversity Library for Multistage-Active Starting Points for Next-Generation Antimalarials” (ACS Infect Dis, 2020).

Structures are written as SMILES.

This series is described as follows: Toxicity liver stage against HepG2, at 10uM. The settings on record: human, HepG2-A16-CD81EGFP cells; read-out: INHIBITION
It is filed as cell-based. Also noted: test concentration 10 uM, cell line HepG2-A16-CD81EGFP. An outline of the steps: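 Uninfected HepG2-A16-CD81EGFP cells, 3 × 10^3 per well, 1536-well, plated on prespotted compound at 10 μM final, parasite-free screening media added to match infected plates; puromycin 10 μM positive, DMSO 0.5% negative; run in parallel with 48 h PbLuc assay at 37 °C, 5% CO2; viability by CellTiter-Glo luminescence, normalized to controls.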
For `COC(=O)Cn1c(C)cc(=O)n2nc(-c3cccs3)nc12`, the cytotoxicity at 10 µM was 8.74%.
The same measure for `O=C(NCCCN1CCOCC1)c1ccc(-n2ccc3ccccc32)s1`: -3.42%.
The value for `COc1cc(CN2CCCCCC2c2cccs2)cc(OC)c1OC` (centres undefined) was 33.3%; that for `Cc1cc(Cl)ccc1-n1ncc(C(=O)N(C)CCc2ccccn2)c1N` was -7.3%.
For the compound `O=C(O)c1cc(S(=O)(=O)Nc2cnn(C3CCOCC3)c2)ccc1F`, the cytotoxicity at 10 µM was -10.9%.
For the compound `CC(C)NC(=O)N1CCCC2(CC(C(=O)Nc3ccccc3)=NO2)C1` (centres undefined), the cytotoxicity at 10 µM was -3.36%.
The same measure for `COCC(=O)N1Cc2nccn2CC(COc2cccnc2)C1` (centres undefined): 5.41%.
Take `Cc1ccc(C)c(NC(=O)Nc2c[nH]c(=O)[nH]c2=O)c1`: the cytotoxicity at 10 µM is 0.0452%.
As for `CCCc1nc(NCCCOC)c2c(n1)c(C)nn2CC`, the cytotoxicity at 10 µM came out at 24.6%.
The same measure for `CNC(=O)CCc1cc(C2CCCN2C(=O)CO)nc(C)n1` (centres undefined): -0.785%.
As for `CC(C)N1CC(c2ccnc(Nc3nccs3)n2)C1`, the cytotoxicity at 10 µM worked out at 1.18%.
The value for `Cc1ccc(OCCN2CCC(c3nc(C)n4c(C)csc34)CC2)cc1` was 1.94%; that for `CC(C(=O)N1CCOCC1)n1nc(-c2cccs2)cc(N)c1=O` (centres undefined) was 8.74%; that for `CN(C)C(=O)C1CN(c2ccncn2)CCN(C2CCOCC2)C1` (centres undefined) was -0.621%.
As for `O=C(CCn1c(C(F)(F)F)cc2cccnc21)N1CCC(O)CC1`, the cytotoxicity at 10 µM is -28.5%.
The same measure for `COc1ccccc1C1=NOC(CC2(C(=O)O)CCOCC2)C1` (centres undefined): -9.9%; for `CC(=O)N1CCC(c2cnc(-c3c(C)nn(C)c3C)cn2)CC1`: -33.6%; for `Cc1ncc(CNC(=O)CCc2cccs2)c(C2CCCN2C)n1` (centres undefined): -9.72%.
The same measure for `CCCN(C(=O)c1cnccn1)c1nc2c(s1)CCc1c-2cnn1C`: -16.7%.
The value for `C=Cc1ccc(CN2CCCC3(CNC(=O)c4ccccc4O3)C2)cc1` (centres undefined) was -22.6%; that for `CS(=O)(=O)N1CCCC(Cc2cncc(Br)c2)CC1` (centres undefined) was 2.16%.
Consider `Cc1ncc(C(=O)N2CCCC(Cc3nccs3)C2)cn1` (centres undefined), for which the cytotoxicity at 10 µM was -2.03%.
`O=C1Nc2ccccc2CNC12CCN(CC1CCNC1)CC2` (centres undefined): the cytotoxicity at 10 µM came out at 6.61%.
The same measure for `CC(O)CNC(=O)Nc1ccc(Br)cc1Br` (centres undefined): -1.45%.
The same measure for `CN1CCOC(C(=O)N(C)c2ccc3c(c2)CCO3)C1` (centres undefined): -45.4%; for `CCCS(=O)(=O)NC(C)c1cccc(-n2cccn2)c1` (centres undefined): 3.65%.
The same measure for `COc1ccc(CNC(=O)c2ccoc2CN2CCNC(=O)C2)cc1`: 6.41%.
As to `NC(c1ccccc1)c1ccc(OC(F)F)cc1` (centres undefined), the cytotoxicity at 10 µM was found to be 1.79%.
The same measure for `Cc1ccc(CN(C)C(=O)NCC(=O)NC(C)(C)C)s1`: 0.136%.
The same measure for `Cc1ccc(CN(C)C(=O)NCC(C)(C)CCS(C)(=O)=O)s1`: 6.24%; for `Cc1nc(CC2CCCN(Cc3nc(N)c4ccccc4n3)C2)no1` (centres undefined): -41.3%.
The value for `N#CCCN(Cc1ccco1)C(=O)CN1CCCC1c1cccs1` (centres undefined) was -2.56%.
On to `COCCOc1ccc(NC(=O)N(CCCO)CC(C)(C)C)cn1`, for which the cytotoxicity at 10 µM is -7.85%.
Take `COc1ccc(CCCC(=O)NCc2c(C)noc2C)cc1F`: the cytotoxicity at 10 µM was -6.35%.
The value for `COc1c(CNCc2ccc(N3CCOCC3)cc2)c(C)nn1C` was 2.1%; that for `Cc1ccc(F)cc1NC(=O)CNc1cccc2c1CCCC2` was 4.33%; that for `Cc1nn(C)c(N(C)C)c1CNCc1cnn(Cc2ccccc2)c1` was -5.6%.
`COc1cc(C(=O)N(CCC#N)Cc2ccccn2)ccc1C`: the cytotoxicity at 10 µM was determined as 11.3%.
The value for `CCOCCC(=O)NC1(c2cccc(Br)c2)CC1` was 7.53%; that for `CC(C)(C)c1nnc(CN2CCN(C(=O)N3CCCCC3)CC2)o1` was 2.44%; that for `CN(C)c1ccc(C(=O)N(CCO)CC2CC2)c(F)c1` was 5.25%.
The value for `COCCN(Cc1cccnc1)S(=O)(=O)c1cccc(F)c1F` was -1.89%; that for `CC(C)c1n[nH]c(C2CN(C(=O)c3cc(C4CC4)on3)CCO2)n1` (centres undefined) was -1.7%.
The same measure for `O=C(C1CC=CC1)N1CCC2(CC1)OCCO2`: 6.9%; for `CC(C)CC(=O)NCCCn1cncn1`: -18.9%; for `CNS(=O)(=O)CCCN1CCN(C(C)c2cccnc2)CC1` (centres undefined): -10.7%.
Consider `COc1ccc(CCNC(=O)CC(NC(N)=O)c2ccccc2)cc1` (centres undefined), for which the cytotoxicity at 10 µM came to 2.19%.
The value for `N#Cc1cc(N2CCC(S(N)(=O)=O)CC2)c2ccccc2n1` was -5.03%; that for `O=c1[nH]c2csnc2c(=O)n1Cc1ccc(Br)cc1` was 5.41%; that for `CS(=O)(=O)Cc1ccc(C(=O)NCc2ccc(Cl)cc2Cl)cc1` was -47.6%.
As to `O=C1C(Nc2ccc3nccnc3n2)CCN1c1ccccc1` (centres undefined), the cytotoxicity at 10 µM came to 0.562%.
The value for `Cc1nccn1C1CCCN(C(=O)Cn2ccc(=O)n(C)c2=O)C1` (centres undefined) was -5.17%; that for `O=C(CCCNC(=O)C1CCCO1)Nc1ccc(Cl)cc1` (centres undefined) was 13.2%; that for `CN(CCOc1cccc(CNC(=O)C2CC2)c1)C1CCOCC1` was -7.12%.
For `CCc1nc(CN2CCCC(N(C)Cc3cnn(C)c3)C2)no1` (centres undefined), the cytotoxicity at 10 µM was -14.5%.
As to `CCc1nccn1C1CCCN(C(=O)c2cnc3ccccc3n2)C1` (centres undefined), the cytotoxicity at 10 µM was -4.61%.
Consider `Cc1cccc(N2CCN(CCCNC(=O)c3nccn3C)CC2)c1`, for which the cytotoxicity at 10 µM is -0.679%.
On to `O=c1cc(CN2CCCC2)nc2n1CCCN(S(=O)(=O)C1CC1)C2`, for which the cytotoxicity at 10 µM was -3.56%.
For `Cc1ccsc1C(=O)N1CCc2ncc(Cn3cccn3)n2CC1`, the cytotoxicity at 10 µM was -108%.
The value for `O=c1c(-c2ccnc(NC3CCCCC3)n2)cnc2sc(Cl)cn12` was -6.22%; that for `CC(C)Nc1ncc(-c2csc(NC(=O)C[C@H]3COCCN3)n2)cn1` was -8.69%.
The value for `CCCN1CCCn2nc(CNS(=O)(=O)c3cnn(CC)c3)cc2C1` was -7.23%.
For the compound `Cc1nn(C)c(C)c1CN(C)C(=O)c1cccc(CCC(C)(C)O)c1`, the cytotoxicity at 10 µM was 3.13%.
The value for `Cc1ccc(OC2(C(=O)O)CCN(C(=O)c3ccccc3F)CC2)cn1` was 2.75%.
The same measure for `CCC(NC1Cc2ccccc2C1)c1ccc(S(C)(=O)=O)cc1` (centres undefined): -2.02%; for `Cc1cc2ccccc2n1CCC(=O)N1CCC2(CC1)CNC(=O)C2`: 0.105%; for `CCN(CC1=CCN(C)CC1)C(=O)CCOC`: 5.09%.
In the case of `O=C1CCN(Cc2cnc3c(-c4ccccc4)cnn3c2)CCN1`, the cytotoxicity at 10 µM turned out to be 11%.
As to `O=C(NCCc1ccccc1)c1cn(CCNCc2cccnc2)nn1`, the cytotoxicity at 10 µM is -2.68%.
The same measure for `Cc1cc(C(F)(F)F)nc(CNC(=O)CCC2CCCN(C)C2)n1` (centres undefined): -53.9%.
In the case of `CC(C)CCC(=O)N1CCC(c2nnc(CN(C)CCO)n2C)CC1`, the cytotoxicity at 10 µM was 0.832%.
The same measure for `CCc1nccn1CCC(=O)N1CC[C@H](CO)[C@H](O)C1`: -1.2%; for `NCCn1cc(C(=O)NCc2ccccc2Cn2cccn2)nn1`: 3.41%; for `CCN(CC)C(=O)c1c(Br)cnn1CC`: 2.63%.
The same measure for `CCN(CC)C(=O)c1ccc(CNc2cncc(-n3cccn3)n2)cc1`: 7.18%; for `Cc1cn2c(n1)CCC(NC(=O)CCCn1cncn1)C2` (centres undefined): -9.12%.
Turning to `CC(C)Oc1ccc(CNC(=O)NCc2ccncc2)cc1F`, the cytotoxicity at 10 µM was -18.3%.
The value for `CNc1cc(N2CCCC2CNCc2csc(C)n2)ncn1` (centres undefined) was -9.71%; that for `Cc1ccc(C(=O)N2CCC(Oc3ccccc3)CC2)c(=O)[nH]1` was -1.01%; that for `CC(C)Oc1ccc(C(=O)NCc2ccc3c(c2)CCCN3C)cn1` was -6.63%.
The value for `CC(C)c1nc(CN(C)C2CCN(CCn3cc(C#N)cn3)C2)no1` (centres undefined) was -6.29%.
The same measure for `CCn1nc2c(cc1=O)CN(CC(=O)Nc1nncs1)CC2`: -0.284%.
On to `Cc1cnn(CC2CCCN2C(=O)c2cc3ccccc3c(=O)[nH]2)c1` (centres undefined), for which the cytotoxicity at 10 µM was -4.77%.
On to `O=C(CCc1ccccc1)N1CCCCC1Cn1cccn1` (centres undefined), for which the cytotoxicity at 10 µM came out at 3.78%.
The value for `CCc1nnc2n1CCN(CCC(=O)Nc1cc(C)on1)C2` was 4.23%; that for `Cc1cc(CN(C)C(=O)NC2CCCN(c3ncccn3)C2)no1` (centres undefined) was -7.26%.
The same measure for `Cc1ncc(CN(C)C2CCCN(Cc3noc(C4CC4)n3)C2)s1` (centres undefined): -13.5%.
As to `c1ncn(CC2CCCN(Cc3nc(C4CC4)no3)C2)n1` (centres undefined), the cytotoxicity at 10 µM is -12.9%.
The value for `CC(=O)NC(C)(C)C(=O)Nc1ncc(Cc2ccc(C)c(F)c2)s1` was 0.987%; that for `Cc1cc(C)n(C2CCCN(C(=O)C3=NN(C)C(=O)CC3)C2)n1` (centres undefined) was -9.21%; that for `O=C(CCNc1ncccn1)NCCc1ccn(-c2ccccc2)n1` was 0.914%.
Regarding `Cc1nc(CN2C(=O)CCC23CCN(Cc2cccn2C)CC3)cs1`, the cytotoxicity at 10 µM stood at 0.676%.
The value for `Cc1ccc(-c2ccc(CC3NCCN(C)C3=O)cc2)cc1` (centres undefined) was -25%; that for `Cn1nnc2c1C(COCc1cccnc1)CN(Cc1ccoc1)C2` (centres undefined) was -2.55%.
The value for `CC(=O)N1CCC2(CC1)CNc1c(F)cccc12` was 4.79%; that for `CC(C)Cn1cc2nc(N)[nH]cc-2c1=O` was 5.26%.
As for `COc1ccc(-c2ncccc2C(=O)N2C[C@@H]3CC[C@H]2C3)cn1`, the cytotoxicity at 10 µM stood at 6.42%.
As for `Cc1[nH]c2cc(C3CCN(C(=O)c4ccccn4)CC3)nn2c(=O)c1C`, the cytotoxicity at 10 µM was 0.636%.
The same measure for `Cc1nnsc1CN1C[C@@H]2CC[C@H]1CN(Cc1ccc(F)cc1)C2`: -7.44%.
